The source made the active and inactive calls. The calls are words filed in the database; no cut-off is given here.
What was measured:
[1] = biological target: T1, Amyloid-beta precursor protein (Homo sapiens, UniProt P05067); assay: Inhibition of self-induced amyloid beta 40 (unknown origin) aggregation measured for 24 hrs by thioflavin T-based fluorescence spectroscopic analysis
[2] = biological target: T1, Amyloid-beta precursor protein; assay: Inhibition of self-induced amyloid beta 42 (unknown origin) aggregation measured for 24 hrs by thioflavin T-based fluorescence spectroscopic analysis
[3] = biological target: T1, Amyloid-beta precursor protein; assay: Inhibition of nucleation-dependent amyloid beta 40 (unknown origin) aggregation at 1 to 25 uM measured for 24 hrs by thioflavin T-based fluorescence spectroscopic analysis
Outline: (§1)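 Aβ peptide at 5 μM incubated with test compound (1, 5 or 25 μM) in phosphate buffer pH 7.4 at 37 °C for 24 h; aggregation monitored by ThT fluorescence (excitation 440 nm, emission 490 nm). IC50 calculated from ThT signal; mean of triplicate readings from three independent experiments.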

[4] = biological target: T1, Amyloid-beta precursor protein; assay: Inhibition of amyloid beta 42 (unknown origin) aggregation assessed as time at which fluorescence intensity reaches the midpoint between pre and post aggregation baseline growth phase at 25 uM measured for 24 hrs by thioflavin T-based fluorescence spectroscopic analysis
Outline: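 Aβ42 at 5 μM with compound at 25 μM in phosphate buffer pH 7.4, 37 °C, followed 24 h by ThT fluorescence (ex 440/em 490 nm). t50 taken as the time at which fluorescence reaches the midpoint between pre- and postaggregation baselines of the growth phase. Three independent experiments in triplicate.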

[5] = biological target: T1, Amyloid-beta precursor protein; assay: Inhibition of amyloid beta 40 (unknown origin) aggregation at 25 uM after 24 hrs by transmission electron microscopy
Outline: (§2)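 Aβ40 or Aβ42 at 25 μM, alone or with 25 μM compound, incubated 24 h at 37 °C in phosphate buffer pH 7.4; fibril and aggregate morphology then imaged by transmission electron microscopy.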

[6] = biological target: T1, Amyloid-beta precursor protein; assay: Inhibition of amyloid beta 42 (unknown origin) aggregation at 25 uM after 24 hrs by transmission electron microscopy; outline: as §2
[7] = biological target: T1, Amyloid-beta precursor protein; assay: Potency index, ratio of curcumin IC50 for amyloid beta 40 (unknown origin) aggregation to compound IC50 for amyloid beta 40 (unknown origin) aggregation
[8] = biological target: T1, Amyloid-beta precursor protein; assay: Induction of self-induced amyloid beta 40 (unknown origin) aggregation measured for 24 hrs by thioflavin T-based fluorescence spectroscopic analysis; outline: as §1
[9] = biological target: T1, Amyloid-beta precursor protein; assay: Induction of self-induced amyloid beta 42 (unknown origin) aggregation measured for 24 hrs by thioflavin T-based fluorescence spectroscopic analysis; outline: as §1
[10] = biological target: T1, Amyloid-beta precursor protein; assay: Potency index, ratio of curcumin IC50 for amyloid beta 42 (unknown origin) aggregation to compound IC50 for amyloid beta 42 (unknown origin) aggregation

T1 sequence (P05067 whole entry): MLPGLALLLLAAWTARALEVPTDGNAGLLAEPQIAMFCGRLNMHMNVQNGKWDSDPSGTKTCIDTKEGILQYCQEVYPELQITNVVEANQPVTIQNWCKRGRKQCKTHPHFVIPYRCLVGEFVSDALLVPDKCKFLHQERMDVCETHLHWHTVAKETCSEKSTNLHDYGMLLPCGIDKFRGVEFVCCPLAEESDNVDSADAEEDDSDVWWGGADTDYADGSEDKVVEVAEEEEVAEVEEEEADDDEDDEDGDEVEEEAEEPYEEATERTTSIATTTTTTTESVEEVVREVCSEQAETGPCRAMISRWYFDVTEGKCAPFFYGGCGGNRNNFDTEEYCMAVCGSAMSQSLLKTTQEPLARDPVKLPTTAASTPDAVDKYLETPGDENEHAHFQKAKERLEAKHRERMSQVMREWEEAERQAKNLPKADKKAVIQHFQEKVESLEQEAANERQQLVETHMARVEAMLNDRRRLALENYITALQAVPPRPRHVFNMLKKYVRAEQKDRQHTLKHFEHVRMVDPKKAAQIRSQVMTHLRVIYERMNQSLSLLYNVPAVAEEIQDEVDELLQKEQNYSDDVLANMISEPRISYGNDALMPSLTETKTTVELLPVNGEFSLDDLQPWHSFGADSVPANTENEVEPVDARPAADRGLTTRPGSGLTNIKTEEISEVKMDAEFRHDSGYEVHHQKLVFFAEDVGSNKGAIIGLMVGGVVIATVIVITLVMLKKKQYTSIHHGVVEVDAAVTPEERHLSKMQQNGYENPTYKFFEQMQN

IC50 [1] | IC50 ([2]; read-out: IC50) | SMILES | further results
2.8 µM | > 25 µM | Nc1nc(NCc2cccc(F)c2)c2ccccc2n1 | –
3.9 µM | > 25 µM | Cc1ccc(CNc2nc(N)nc3ccccc23)cc1 | –
1.9 µM | > 25 µM | Nc1nc(NCc2ccc(C(F)(F)F)cc2)c2ccccc2n1 | –
6.8 µM | > 25 µM | COc1ccc(CNc2nc(N)c3ccccc3n2)cc1 | –
> 25 µM | > 25 µM | CCCNc1nc(N)c2ccccc2n1 | –
1.1 µM | > 25 µM | COc1ccc(CNc2nc(N)nc3ccccc23)cc1 | –
3.6 µM | > 25 µM | Cc1cccc(CNc2nc(N)nc3ccccc23)c1 | –
0.08 µM | 14.8 µM | Nc1nc(NCc2ccc(Br)cc2)c2ccccc2n1 | inhibition [3]: Active; TIME [4]: 3.5 h; inhibition [5]: Active; inhibition [6]: Active; Ratio IC50 [7]: 18
12.5 µM | 13.8 µM | Nc1nc(NCc2cccc(C(F)(F)F)c2)nc2ccccc12 | –
– | – | Nc1nc(N)c2ccccc2n1 | Activity [8]: Active; Activity [9]: Active
1.5 µM | 2.7 µM | Nc1nc(NCc2cccc(Br)c2)nc2ccccc12 | inhibition [1]: Dose-dependent effect; inhibition [2]: Dose-dependent effect; TIME [4]: 6 h
0.58 µM | 22.3 µM | Nc1nc(NCc2cccc(Br)c2)c2ccccc2n1 | inhibition [3]: Active; TIME [4]: 2.6 h
14.9 µM | > 25 µM | Nc1nc(NCCc2ccccc2)nc2ccccc12 | –
20.6 µM | – | COc1cccc(CNc2nc(N)nc3ccccc23)c1 | IC50 [2]: Not Active
2.2 µM | 8.4 µM | Nc1nc(NCc2ccccc2)nc2ccccc12 | –
3.5 µM | 21 µM | Nc1nc(NCc2cccc(C(F)(F)F)c2)c2ccccc2n1 | –
1.9 µM | > 25 µM | Nc1nc(NCc2cccc(Cl)c2)c2ccccc2n1 | –
5.9 µM | 13.4 µM | Nc1nc(NCc2cccc(Cl)c2)nc2ccccc12 | –

IC50 [1] | IC50 ([2]; read-out: IC50) | SMILES | further results
10.2 µM | – | CC(C)Nc1nc(N)nc2ccccc12 | IC50 [2]: Not Active
14.9 µM | – | CCCNc1nc(N)nc2ccccc12 | IC50 [2]: Not Active
> 25 µM | > 25 µM | CC(C)Nc1nc(N)c2ccccc2n1 | –
2.3 µM | 5.3 µM | Nc1nc(NCc2ccc(C(F)(F)F)cc2)nc2ccccc12 | –
3.1 µM | > 25 µM | Nc1nc(NCc2ccc(F)cc2)c2ccccc2n1 | –
1.7 µM | 1.7 µM | Nc1nc(NCc2ccc(Br)cc2)nc2ccccc12 | inhibition [1]: Dose-dependent effect; inhibition [2]: Dose-dependent effect; inhibition [4]: Active; inhibition [5]: Active; inhibition [6]: Active; Ratio IC50 [10]: 1.8
0.93 µM | 8.1 µM | Nc1nc(NCc2ccc(Cl)cc2)nc2ccccc12 | –
13.6 µM | > 25 µM | Nc1nc(NCC2CCCCC2)c2ccccc2n1 | –
4.8 µM | > 25 µM | Nc1nc(NCc2ccccc2)c2ccccc2n1 | –
0.62 µM | > 25 µM | Nc1nc(NCc2ccc(Cl)cc2)c2ccccc2n1 | Ratio IC50 [7]: 2.4
11.3 µM | 14.7 µM | Nc1nc(NCc2cccc(F)c2)nc2ccccc12 | –
> 25 µM | > 25 µM | COc1cccc(CNc2nc(N)c3ccccc3n2)c1 | –
7.8 µM | > 25 µM | Nc1nc(NCCc2ccccc2)c2ccccc2n1 | –
13.1 µM | 22.5 µM | Cc1ccc(CNc2nc(N)c3ccccc3n2)cc1 | –
3 µM | 8.7 µM | O=S(=O)(O)c1cc(S(=O)(=O)O)c2c(/N=N/c3ccccc3)c(O)ccc2c1 [ORANGE G SODIUM] | –
> 25 µM | > 25 µM | Nc1nc(NCc2ccc(F)cc2)nc2ccccc12 | –
> 25 µM | > 25 µM | Nc1nc(NCC2CCCCC2)nc2ccccc12 | –
> 25 µM | > 25 µM | Cc1cccc(CNc2nc(N)c3ccccc3n2)c1 | –
